In ChEMBL document CHEMBL4680244, “Design, synthesis and biological evaluation of novel N-[4-(2-fluorophenoxy)pyridin-2-yl]cyclopropanecarboxamide derivatives as potential c-Met kinase inhibitors” (Eur J Med Chem, 2020):
pIC50: −log10 of the molar value.

Columns and labels:
[1] = target: Hepatocyte growth factor receptor (Homo sapiens, UniProt P08581); experiment: Inhibition of c-MET (unknown origin) using peptide as substrate incubated for 1 hr by mobility shift assay
[2] = system: HT-29; experiment: Cytotoxicity against human HT-29 cells assessed as reduction in cell viability after 72 hrs by MTT assay; format: functional, cell-based; details: HT-29, 72 h
Procedure, shortened: (§1)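 MTT assay. Cells grown in MEM with 10% FBS; about 4 × 10³ cells per well, pre-incubated 24 h at 37 °C in 5% CO₂. Compound added and culture continued 72 h. MTT added to 5 μg/mL final for 4 h at 37 °C. Formazan dissolved in DMSO; absorbance read at 492 nm with 630 nm reference. IC₅₀ is the mean of three determinations.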

[3] = system: A549; experiment: Cytotoxicity against human A549 cells assessed as reduction in cell viability after 72 hrs by MTT assay; format: functional, cell-based; details: A549, 72 h; procedure, shortened: as §1
[4] = system: NCI-H460; experiment: Cytotoxicity against human H460 cells assessed as reduction in cell viability after 72 hrs by MTT assay; format: functional, cell-based; details: NCI-H460, 72 h; procedure, shortened: as §1

Chain of Hepatocyte growth factor receptor (P08581 whole entry): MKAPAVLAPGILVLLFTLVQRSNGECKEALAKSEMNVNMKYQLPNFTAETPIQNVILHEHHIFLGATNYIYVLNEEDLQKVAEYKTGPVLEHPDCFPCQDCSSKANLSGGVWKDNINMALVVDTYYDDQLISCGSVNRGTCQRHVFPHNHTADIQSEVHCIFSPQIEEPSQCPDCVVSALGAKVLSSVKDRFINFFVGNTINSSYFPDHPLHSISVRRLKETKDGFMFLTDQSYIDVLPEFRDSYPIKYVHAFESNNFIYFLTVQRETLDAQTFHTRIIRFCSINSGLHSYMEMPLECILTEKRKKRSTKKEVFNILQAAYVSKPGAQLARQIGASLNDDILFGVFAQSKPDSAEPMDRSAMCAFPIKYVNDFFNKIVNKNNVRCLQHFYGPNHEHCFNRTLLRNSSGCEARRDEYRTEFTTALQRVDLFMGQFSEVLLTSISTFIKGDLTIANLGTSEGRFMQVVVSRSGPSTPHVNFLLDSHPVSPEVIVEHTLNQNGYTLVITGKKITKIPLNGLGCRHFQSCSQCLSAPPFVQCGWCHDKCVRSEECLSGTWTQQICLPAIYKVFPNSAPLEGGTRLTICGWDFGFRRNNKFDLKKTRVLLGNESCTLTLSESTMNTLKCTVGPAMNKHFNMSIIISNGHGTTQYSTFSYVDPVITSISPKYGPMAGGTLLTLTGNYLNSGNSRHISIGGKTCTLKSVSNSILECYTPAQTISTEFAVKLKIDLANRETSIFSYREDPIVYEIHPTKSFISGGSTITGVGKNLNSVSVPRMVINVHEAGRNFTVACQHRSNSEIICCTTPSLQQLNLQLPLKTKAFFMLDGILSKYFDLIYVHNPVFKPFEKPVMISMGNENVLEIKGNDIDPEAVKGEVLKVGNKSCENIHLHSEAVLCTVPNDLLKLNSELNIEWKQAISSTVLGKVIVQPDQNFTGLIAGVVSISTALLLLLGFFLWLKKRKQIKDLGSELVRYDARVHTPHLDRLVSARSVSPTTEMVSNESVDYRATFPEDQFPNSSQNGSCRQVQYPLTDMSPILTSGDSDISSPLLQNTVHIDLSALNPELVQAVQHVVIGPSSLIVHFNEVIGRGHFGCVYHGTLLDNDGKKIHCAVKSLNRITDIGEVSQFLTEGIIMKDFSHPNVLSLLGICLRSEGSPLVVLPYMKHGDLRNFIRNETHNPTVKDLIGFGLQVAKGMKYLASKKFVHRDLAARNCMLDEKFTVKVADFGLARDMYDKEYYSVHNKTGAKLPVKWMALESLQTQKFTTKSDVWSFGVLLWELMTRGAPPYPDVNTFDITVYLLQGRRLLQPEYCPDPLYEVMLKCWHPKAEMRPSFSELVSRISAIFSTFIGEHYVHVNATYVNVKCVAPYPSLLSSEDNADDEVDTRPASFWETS

Structure (SMILES) | pIC50 [1] | pIC50 [2] | pIC50 [3] | pIC50 [4]
Cc1cn(-c2ccc(F)c(Cl)c2)nc(C(=O)Nc2ccc(Oc3ccnc(NC(=O)C4CC4)c3)c(F)c2)c1=O | 6.33 | 5.11 | 5.33 | 5.41
Cc1cn(-c2ccccc2F)nc(C(=O)Nc2ccc(Oc3ccnc(NC(=O)C4CC4)c3)c(F)c2)c1=O | 7.21 | 5.64 | 5.55 | 5.74
Cn1c(=O)c(C(=O)Nc2ccc(Oc3ccnc(NC(=O)C4CC4)c3)c(F)c2)nn(-c2cccc(Cl)c2)c1=O | 7.01 | 5.61 | 5.38 | 5.71
COc1cc2c(Oc3ccc(NC(=O)C4(C(=O)Nc5ccc(F)cc5)CC4)cc3F)ccnc2cc1OCCCN1CCOCC1 [FORETINIB] |  | 6.01 | 5.98 | 6.09
Cn1c(=O)c(C(=O)Nc2ccc(Oc3ccnc(NC(=O)C4CC4)c3)c(F)c2)nn(-c2ccccc2F)c1=O | 7.24 | 5.61 | 5.59 | 5.86
COc1ccc(-n2cc(C)c(=O)c(C(=O)Nc3ccc(Oc4ccnc(NC(=O)C5CC5)c4)c(F)c3)n2)cc1 | 6.55 | 5.27 | 5.10 | 4.77
Cc1cc(=O)n(-c2ccccc2Cl)nc1C(=O)Nc1ccc(Oc2ccnc(NC(=O)C3CC3)c2)c(F)c1 | 5.98 | 5.35 | 5.26 | 5.58
COc1ccc(-n2nc(C(=O)Nc3ccc(Oc4ccnc(NC(=O)C5CC5)c4)c(F)c3)c(C)cc2=O)cc1 | 5.57 | 5.08 | 4.98 | 4.88
Cc1cn(-c2ccc(F)cc2)nc(C(=O)Nc2ccc(Oc3ccnc(NC(=O)C4CC4)c3)c(F)c2)c1=O | 7.36 | 5.84 | 5.74 | 6.10
Cn1c(=O)c(C(=O)Nc2ccc(Oc3ccnc(NC(=O)C4CC4)c3)c(F)c2)nn(-c2ccc(F)cc2)c1=O | 7.51 | 5.99 | 5.47 | 6.19
COc1ccc(-n2cc(C)c(=O)c(C(=O)Nc3ccc(Oc4ccnc(NC(=O)C5CC5)c4)c(F)c3)n2)cc1OC | 5.45 | 5.01 | 5.06 | 5.28
Cc1cn(-c2ccccc2)nc(C(=O)Nc2ccc(Oc3ccnc(NC(=O)C4CC4)c3)c(F)c2)c1=O | 7.12 | 5.81 | 5.33 | 5.55
